Assays:
Format in all cases: functional, cell-based
HeLa = assay: Cytotoxicity against human HeLa cells after 48 hrs by Cell titer Glo assay
Outline: (§1)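 Cells grown in medium with 10% FBS and penicillin-streptomycin: DMEM for HeLa, MDA-MB231 and PC-3, RPMI for Jurkat. Compounds were taken from 20 mM DMSO stocks and serially diluted in medium at 37 °C. Cells were exposed for 48 h. Viability was read as ATP luminescence and normalized to untreated control (% viability). IC50 came from dose-response curve fits; each was run three times and given as mean ± SD.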

MDA-MB-231 = assay: Cytotoxicity against human MDA-MB-231 cells after 48 hrs by Cell titer Glo assay; conditions: MDA-MB-231, 48 h; outline: as §1
Jurkat = assay: Cytotoxicity against human Jurkat cells after 48 hrs by Cell titer Glo assay; outline: as §1
PC-3 = assay: Cytotoxicity against human PC3 cells after 48 hrs by Cell titer Glo assay; conditions: PC-3, 48 h; outline: as §1

| SMILES | IC50 (HeLa) | IC50 (MDA-MB-231) | IC50 (Jurkat) | IC50 (PC-3) |
| --- | --- | --- | --- | --- |
| CCCCCCCCCCCOC[C@@H]1CC[C@H](O)[C@@H](OCCCCCCCCCCCC[C@@H](O)CC2=C[C@H](C)OC2=O)O1 | 13.9 µM | 21.8 µM | 10.7 µM | 28.7 µM |
| CCCCCCCCCCCOC[C@@H]1C[C@H](O)[C@H](O)[C@@H](OCCCCCCCCCCCC[C@@H](O)CC2=C[C@H](C)OC2=O)O1 | 23.3 µM | 36.7 µM | 19.7 µM | 52.8 µM |
| CCCCCCCCCCCOC[C@H]1O[C@H](OCCCCCCCCCCCC[C@@H](O)CC2=C[C@H](C)OC2=O)[C@@H](O)[C@@H](O)[C@@H]1O | 15.2 µM | 21.2 µM | 10.1 µM | 32.6 µM |
| CCCCCCCCCCCOC[C@H]1O[C@H](OCCCCCCCCCCCC[C@@H](O)CC2=C[C@H](C)OC2=O)C[C@@H](O)[C@@H]1O | 16.3 µM | 16.8 µM | 13.3 µM | 44 µM |
| CCCCCCCCCCCO[C@H]1[C@@H](O)[C@@H](CO)O[C@@H](OCCCCCCCCCCCC[C@@H](O)CC2=C[C@H](C)OC2=O)[C@@H]1O | 50.3 µM | 73.5 µM | 78.2 µM |  |
| CCCCCCCCCCCC[C@@H](O)[C@H]1CC[C@H]([C@H](O)CCCCC[C@@H](O)CCCCCCC2=C[C@H](C)OC2=O)O1 | 21 µM | 34.2 µM | 17.8 µM | 43.1 µM |
